# ChEMBL document CHEMBL3779881, “Property Focused Structure-Based Optimization of Small Molecule Inhibitors of the Protein-Protein Interaction between Menin and Mixed Lineage Leukemia (MLL)” (J Med Chem, 2016)
# Assays:
# [1] = Half life in CD-1 mouse liver microsomes at 1 uM after 3 to 60 mins by LC-MS/MS analysis; assay type: ADME
# [2] = Growth inhibition of MLL-AF9 transformed mouse bone marrow cells after 7 days by MTT assay; assay type: functional; conditions: Bone marrow cell, 168 h
# [3] = target: Menin/Histone-lysine N-methyltransferase MLL (Homo sapiens, UniProt O00255); assay: Inhibition of menin-MLL interaction (unknown origin) after 1 hr by fluorescence polarization assay; assay type: protein assay
# [4] = Growth inhibition of Hoxa9/Meis1 transformed mouse bone marrow cells after 7 days by MTT assay; assay type: functional; conditions: Bone marrow cell, 168 h
# Bone marrow cell = assay: Selectivity index, ratio of GI50 for Hoxa9/Meis1 transformed mouse bone marrow cells to GI50 for MLL-AF9 transformed mouse bone marrow cells; assay type: functional
# Mus musculus [5] = assay: Half life in C57BL/6 mouse at 30 mg/kg, po after 24 hrs by LC-MS/MS analysis; assay type: ADME, organism-based; conditions: in vivo
# Outline: (§1)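 Female C57BL/6 mice dosed iv at 15 mg/kg or orally at 30 mg/kg in 25% DMSO/25% PEG-400/50% PBS (v/v). Serial 50 μL blood samples collected over 24 h (8 h in one experiment), spun to plasma; concentrations by validated LC-MS/MS in positive-ion MRM mode; parameters from noncompartmental analysis.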
# Mus musculus [6] = assay: Tmax in C57BL/6 mouse plasma at 30 mg/kg, po after 24 hrs by LC-MS/MS analysis; assay type: ADME, organism-based; conditions: in vivo; outline: as §1
# [7] = Clearance in C57BL/6 mouse at 15 mg/kg, iv after 24 hrs by LC-MS/MS analysis; assay type: ADME, organism-based; conditions: in vivo; outline: as §1
# Mus musculus [8] = assay: Cmax in C57BL/6 mouse plasma at 30 mg/kg, po after 24 hrs by LC-MS/MS analysis; assay type: ADME, organism-based; design: dose 30 mg/kg, route oral; conditions: in vivo; outline: as §1
# Mus musculus [9] = assay: Oral bioavailability in C57BL/6 mouse at 30 mg/kg after 24 hrs by LC-MS/MS analysis; assay type: ADME, organism-based; conditions: in vivo; outline: as §1
# Mus musculus [10] = assay: AUC in C57BL/6 mouse at 30 mg/kg, po after 24 hrs by LC-MS/MS analysis; assay type: ADME, organism-based; design: time < 24 hr, dose 30 mg/kg, route oral; conditions: in vivo; outline: as §1
# Mus musculus [11] = assay: Volume of distribution at steady state in C57BL/6 mouse at 15 mg/kg, iv after 24 hrs by LC-MS/MS analysis; assay type: ADME, organism-based; conditions: in vivo; outline: as §1
# Mus musculus [12] = assay: AUC in C57BL/6 mouse at 15 mg/kg, iv after 24 hrs by LC-MS/MS analysis; assay type: ADME, organism-based; design: dose 15 mg/kg, time < 24 hr, route intravenous; conditions: in vivo; outline: as §1
# Mus musculus [13] = assay: Half life in C57BL/6 mouse at 15 mg/kg, iv after 24 hrs by LC-MS/MS analysis; assay type: ADME, organism-based; conditions: in vivo; outline: as §1
# Menin = target: T1, Menin (Homo sapiens, UniProt O00255); assay: Binding affinity to menin (unknown origin)
# T1 sequence (O00255 whole entry): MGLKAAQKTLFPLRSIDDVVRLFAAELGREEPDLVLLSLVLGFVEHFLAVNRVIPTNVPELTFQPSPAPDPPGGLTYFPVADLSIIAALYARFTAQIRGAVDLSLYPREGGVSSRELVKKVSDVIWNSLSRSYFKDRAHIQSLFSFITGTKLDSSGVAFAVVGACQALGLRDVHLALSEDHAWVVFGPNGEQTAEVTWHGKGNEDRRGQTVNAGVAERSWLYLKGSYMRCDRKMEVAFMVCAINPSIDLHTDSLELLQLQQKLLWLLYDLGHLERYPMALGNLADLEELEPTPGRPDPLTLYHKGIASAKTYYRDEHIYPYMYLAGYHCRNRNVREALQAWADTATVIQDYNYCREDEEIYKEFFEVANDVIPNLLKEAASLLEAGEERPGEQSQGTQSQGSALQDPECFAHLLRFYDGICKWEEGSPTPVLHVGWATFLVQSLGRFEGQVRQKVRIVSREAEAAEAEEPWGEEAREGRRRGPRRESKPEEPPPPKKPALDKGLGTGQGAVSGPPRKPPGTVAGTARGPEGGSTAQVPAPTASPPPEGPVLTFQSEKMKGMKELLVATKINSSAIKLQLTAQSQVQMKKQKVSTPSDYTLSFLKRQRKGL
# Sequence of Menin/Histone-lysine N-methyltransferase MLL (Q03164 1-2718 partner limits assumed, one chain of several): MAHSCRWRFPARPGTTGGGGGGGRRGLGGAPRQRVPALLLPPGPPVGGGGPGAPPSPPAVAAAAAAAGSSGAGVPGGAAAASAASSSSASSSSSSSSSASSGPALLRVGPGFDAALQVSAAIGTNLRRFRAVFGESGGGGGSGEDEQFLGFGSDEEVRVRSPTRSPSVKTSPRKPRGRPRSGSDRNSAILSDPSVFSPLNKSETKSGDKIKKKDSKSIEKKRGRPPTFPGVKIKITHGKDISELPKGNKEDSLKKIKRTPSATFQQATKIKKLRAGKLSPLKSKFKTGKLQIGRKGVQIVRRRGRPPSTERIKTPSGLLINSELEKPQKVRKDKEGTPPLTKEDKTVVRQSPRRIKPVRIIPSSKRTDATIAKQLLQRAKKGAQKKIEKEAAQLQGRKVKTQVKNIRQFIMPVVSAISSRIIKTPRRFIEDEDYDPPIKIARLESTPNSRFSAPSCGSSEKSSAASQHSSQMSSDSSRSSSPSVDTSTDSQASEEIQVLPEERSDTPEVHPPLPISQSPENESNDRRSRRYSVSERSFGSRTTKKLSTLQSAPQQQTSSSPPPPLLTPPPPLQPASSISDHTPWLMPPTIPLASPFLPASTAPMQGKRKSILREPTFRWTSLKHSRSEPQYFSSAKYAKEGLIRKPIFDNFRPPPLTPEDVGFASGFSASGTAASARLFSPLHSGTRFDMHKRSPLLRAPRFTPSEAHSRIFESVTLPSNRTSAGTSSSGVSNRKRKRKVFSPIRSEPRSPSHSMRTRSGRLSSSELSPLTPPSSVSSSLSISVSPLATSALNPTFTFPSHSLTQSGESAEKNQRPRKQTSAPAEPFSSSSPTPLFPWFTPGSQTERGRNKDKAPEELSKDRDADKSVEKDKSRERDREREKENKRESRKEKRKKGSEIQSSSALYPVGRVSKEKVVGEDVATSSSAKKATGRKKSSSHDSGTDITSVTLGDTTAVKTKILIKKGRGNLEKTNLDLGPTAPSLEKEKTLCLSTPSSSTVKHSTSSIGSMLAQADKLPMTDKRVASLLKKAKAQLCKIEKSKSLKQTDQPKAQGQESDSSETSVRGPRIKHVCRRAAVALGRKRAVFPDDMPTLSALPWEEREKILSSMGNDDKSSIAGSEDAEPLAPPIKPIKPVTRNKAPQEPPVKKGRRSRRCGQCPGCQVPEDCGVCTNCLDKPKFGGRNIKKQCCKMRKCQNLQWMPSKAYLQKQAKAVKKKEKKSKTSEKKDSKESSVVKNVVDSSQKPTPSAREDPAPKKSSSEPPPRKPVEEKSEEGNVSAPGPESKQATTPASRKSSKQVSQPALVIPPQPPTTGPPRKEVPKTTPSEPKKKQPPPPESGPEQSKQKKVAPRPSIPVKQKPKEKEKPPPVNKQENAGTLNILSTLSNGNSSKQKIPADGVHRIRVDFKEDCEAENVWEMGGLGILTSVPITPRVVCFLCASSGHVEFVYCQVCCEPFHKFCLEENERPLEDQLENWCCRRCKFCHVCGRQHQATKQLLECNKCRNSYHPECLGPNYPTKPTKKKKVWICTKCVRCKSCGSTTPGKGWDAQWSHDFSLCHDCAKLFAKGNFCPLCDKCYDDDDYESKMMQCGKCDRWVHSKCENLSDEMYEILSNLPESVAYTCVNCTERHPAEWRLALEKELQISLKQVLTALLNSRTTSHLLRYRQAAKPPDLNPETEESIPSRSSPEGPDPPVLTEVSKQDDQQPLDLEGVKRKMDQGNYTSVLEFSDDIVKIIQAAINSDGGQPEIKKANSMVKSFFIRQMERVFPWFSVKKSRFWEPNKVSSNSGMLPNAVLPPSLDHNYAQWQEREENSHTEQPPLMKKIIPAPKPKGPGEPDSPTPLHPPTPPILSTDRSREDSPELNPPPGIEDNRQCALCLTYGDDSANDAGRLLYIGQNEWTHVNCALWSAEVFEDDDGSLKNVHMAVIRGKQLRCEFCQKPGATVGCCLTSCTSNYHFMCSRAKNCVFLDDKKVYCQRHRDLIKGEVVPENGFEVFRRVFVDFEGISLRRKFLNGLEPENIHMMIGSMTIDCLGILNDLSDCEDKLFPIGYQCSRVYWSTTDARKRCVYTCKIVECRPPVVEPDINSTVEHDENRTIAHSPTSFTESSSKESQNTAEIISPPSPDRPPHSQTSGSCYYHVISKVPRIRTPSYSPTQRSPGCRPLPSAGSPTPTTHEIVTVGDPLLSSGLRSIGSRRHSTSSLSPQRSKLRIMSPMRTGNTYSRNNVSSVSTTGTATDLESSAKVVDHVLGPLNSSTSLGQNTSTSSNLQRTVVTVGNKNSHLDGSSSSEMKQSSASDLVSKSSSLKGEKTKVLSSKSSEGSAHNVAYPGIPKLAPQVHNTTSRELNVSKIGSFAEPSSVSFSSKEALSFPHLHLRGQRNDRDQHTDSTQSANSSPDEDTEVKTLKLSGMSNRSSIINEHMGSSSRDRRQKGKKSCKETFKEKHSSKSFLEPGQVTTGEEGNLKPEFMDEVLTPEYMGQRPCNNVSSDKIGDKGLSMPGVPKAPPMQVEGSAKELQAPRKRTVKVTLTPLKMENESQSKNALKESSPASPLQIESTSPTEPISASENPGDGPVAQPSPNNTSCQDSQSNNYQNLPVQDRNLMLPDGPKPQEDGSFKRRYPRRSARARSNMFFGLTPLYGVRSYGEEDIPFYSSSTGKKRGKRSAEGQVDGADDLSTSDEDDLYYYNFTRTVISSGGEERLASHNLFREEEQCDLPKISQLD
# Sequence of Menin/Histone-lysine N-methyltransferase MLL (Q03164 2719-3969 partner limits assumed, one chain of several): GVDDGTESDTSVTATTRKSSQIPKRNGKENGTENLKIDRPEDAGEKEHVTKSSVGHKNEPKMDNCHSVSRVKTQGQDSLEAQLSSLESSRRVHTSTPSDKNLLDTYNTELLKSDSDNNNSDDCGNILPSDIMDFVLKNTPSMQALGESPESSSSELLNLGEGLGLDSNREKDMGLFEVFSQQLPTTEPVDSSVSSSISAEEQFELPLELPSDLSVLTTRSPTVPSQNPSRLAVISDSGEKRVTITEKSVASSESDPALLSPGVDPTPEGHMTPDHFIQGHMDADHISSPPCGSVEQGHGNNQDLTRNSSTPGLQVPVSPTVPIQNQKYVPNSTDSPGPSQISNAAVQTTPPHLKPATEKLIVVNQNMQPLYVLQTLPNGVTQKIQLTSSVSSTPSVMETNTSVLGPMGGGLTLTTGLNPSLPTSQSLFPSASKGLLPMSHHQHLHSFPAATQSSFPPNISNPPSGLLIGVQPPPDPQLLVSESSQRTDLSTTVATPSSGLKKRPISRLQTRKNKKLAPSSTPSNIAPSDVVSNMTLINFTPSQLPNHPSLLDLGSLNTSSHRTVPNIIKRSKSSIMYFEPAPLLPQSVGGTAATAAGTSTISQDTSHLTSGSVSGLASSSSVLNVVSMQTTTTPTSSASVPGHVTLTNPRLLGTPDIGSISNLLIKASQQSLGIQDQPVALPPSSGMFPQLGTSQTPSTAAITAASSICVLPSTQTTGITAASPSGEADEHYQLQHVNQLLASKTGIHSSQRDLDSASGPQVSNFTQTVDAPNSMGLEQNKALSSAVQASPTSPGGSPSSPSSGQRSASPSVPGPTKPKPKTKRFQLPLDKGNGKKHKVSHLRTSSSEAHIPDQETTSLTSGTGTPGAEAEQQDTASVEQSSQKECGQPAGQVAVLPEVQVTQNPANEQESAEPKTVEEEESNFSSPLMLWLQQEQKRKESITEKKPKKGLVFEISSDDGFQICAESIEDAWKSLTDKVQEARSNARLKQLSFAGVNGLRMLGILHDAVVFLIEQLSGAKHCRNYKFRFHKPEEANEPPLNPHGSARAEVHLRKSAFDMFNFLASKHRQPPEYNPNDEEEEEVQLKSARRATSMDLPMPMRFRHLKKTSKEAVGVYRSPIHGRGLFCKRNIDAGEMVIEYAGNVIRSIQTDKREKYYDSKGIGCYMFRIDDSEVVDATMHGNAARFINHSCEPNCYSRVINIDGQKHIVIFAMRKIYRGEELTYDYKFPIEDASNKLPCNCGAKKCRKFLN
Structure (SMILES),t1/2 [1] [min],IC50 [3] [nM],t1/2 (Mus musculus [5]) [min],Tmax (Mus musculus [6]) [min],clearance [7] [mL/min/kg],Cmax (Mus musculus [8]) [ng/mL],F (Mus musculus [9]) [%],AUC (Mus musculus [10]) [ng·h/mL],Vdss (Mus musculus [11]) [L/kg],AUC (Mus musculus [12]) [ng·h/mL],t1/2 (Mus musculus [13]) [min],Kd (Menin) [nM],GI50 [2] [nM],GI50 [4] [nM],RatioGI50 (Bone marrow cell)
CC(C(N)=O)n1c(C#N)cc2cc(CN3CCC(Nc4ncnc5sc(CC(F)(F)F)cc45)CC3)ccc21 (stereo unspecified),–,244,–,–,–,–,–,–,–,–,–,–,–,–,–
Cc1c(C#N)[nH]c2ccc(CN3CCC(Nc4ncnc5sc(CC(F)(F)F)cc45)CC3)cc12,4.8,111,–,–,–,–,–,–,–,–,–,–,2600,–,–
N#Cc1[nH]c2ccc(CN3CCC(Nc4ncnc5sc(CC(F)(F)F)cc45)CC3)cc2c1N,27,124,–,–,–,–,–,–,–,–,–,–,5200,–,–
Cc1c(CN2CCC(Nc3ncnc4sc(CC(F)(F)F)cc34)CC2)ccc2c1cc(C#N)n2CCO,23,44,–,–,–,–,–,–,–,–,–,–,440,5600,13
COc1cc2[nH]c(C#N)cc2c(C)c1CN1CCC(Nc2ncnc3sc(CC(F)(F)F)cc23)CC1,39,40,120,30,26.6,2113,46,8717,3.698,9397,108,–,100,11000,110
COCC(O)Cn1c(C#N)cc2cc(CN3CCC(Nc4ncnc5sc(CC(F)(F)F)cc45)CC3)ccc21 (stereo unspecified),< 3,101,–,–,–,–,–,–,–,–,–,–,2100,–,–
Cc1c(CN2CCC(Nc3ncnc4sc(CC(F)(F)F)cc34)CC2)ccc2[nH]c(C#N)cc12,–,–,–,–,–,–,–,–,–,–,–,–,200,5600,–
N#Cc1cc2cc(CN3CCC(Nc4ncnc5sc(CC(F)(F)F)cc45)CC3)ccc2n1C[C@@H](O)CO,48,46,–,–,–,–,–,–,–,–,–,–,1700,> 40000,>24
CO[C@@H](CO)Cn1c(C#N)cc2cc(CN3CCC(Nc4ncnc5sc(CC(F)(F)F)cc45)CC3)ccc21,< 3,40,–,–,–,–,–,–,–,–,–,–,360,9700,27
N#Cc1cc2cc(CN3CCC(Nc4ncnc5sc(CC(F)(F)F)cc45)CC3)c(F)cc2[nH]1,9,109,–,–,–,–,–,–,–,–,–,–,3000,> 12000,>4
CCOc1cc2[nH]c(C#N)cc2cc1CN1CCC(Nc2ncnc3sc(CC(F)(F)F)cc23)CC1,11,47,–,–,–,–,–,–,–,–,–,–,450,5300,12
N#Cc1cc2cc(CN3CCC(Nc4ncnc5sc(CC(F)(F)F)cc45)CC3)ccc2n1C[C@H](O)CO,> 60,42,–,–,–,–,–,–,–,–,–,–,3800,–,–
COc1cc2c(cc(C#N)n2CC(N)=O)c(C)c1CN1CCC(Nc2ncnc3sc(CC(F)(F)F)cc23)CC1,> 60,37,–,–,–,–,–,–,–,–,–,–,420,> 25000,>60
N#Cc1[nH]c2ccc(CN3CCC(Nc4ncnc5sc(CC(F)(F)F)cc45)CC3)cc2c1F,5.7,96,–,–,–,–,–,–,–,–,–,–,1700,–,–

# Further lines, with some results ahead:
t1/2 [1] [min],IC50 [3] [nM],t1/2 (Mus musculus [5]) [min],Tmax (Mus musculus [6]) [min],clearance [7] [mL/min/kg],Cmax (Mus musculus [8]) [ng/mL],F (Mus musculus [9]) [%],AUC (Mus musculus [10]) [ng·h/mL],Vdss (Mus musculus [11]) [L/kg],AUC (Mus musculus [12]) [ng·h/mL],t1/2 (Mus musculus [13]) [min],Kd (Menin) [nM],Structure (SMILES),GI50 [2] [nM],GI50 [4] [nM],RatioGI50 (Bone marrow cell)
28,22,–,–,–,–,–,–,–,–,–,–,N#Cc1cc2c(Cl)c(CN3CCC(Nc4ncnc5sc(CC(F)(F)F)cc45)CC3)ccc2[nH]1,1100,11000,10
5.2,37,–,–,–,–,–,–,–,–,–,–,CO[C@H](CO)Cn1c(C#N)cc2cc(CN3CCC(Nc4ncnc5sc(CC(F)(F)F)cc45)CC3)ccc21,660,6900,11
6.6,20,–,–,–,–,–,–,–,–,–,–,N#Cc1cc2cc(CN3CCC(Nc4ncnc5sc(CC(F)(F)F)cc45)CC3)c(O)cc2[nH]1,180,> 10000,>56
> 60,37,–,–,–,–,–,–,–,–,–,–,N#Cc1cc2cc(CN3CCC(Nc4ncnc5sc(CC(F)(F)F)cc45)CC3)ccc2n1CC(O)CO (racemic),3400,> 12000,>3.5
35,24,–,–,–,–,–,–,–,–,–,–,COc1cc2c(cc1CN1CCC(Nc3ncnc4sc(CC(F)(F)F)cc34)CC1)cc(C#N)n2Cc1cn[nH]c1,290,6700,23
59,23,–,–,–,–,–,–,–,–,–,–,Cc1c(CN2CCC(Nc3ncnc4sc(CC(F)(F)F)cc34)CC2)ccc2c1cc(C#N)n2Cc1c[nH]nn1,250,8000,32
8.3,23,–,–,–,–,–,–,–,–,–,–,N#Cc1cc2cc(CN3CCC(Nc4ncnc5sc(CC(F)(F)F)cc45)CC3)ccc2n1Cc1cn[nH]c1,260,6900,27
< 3,23,–,–,–,–,–,–,–,–,–,–,CC(C)OC(CO)Cn1c(C#N)cc2cc(CN3CCC(Nc4ncnc5sc(CC(F)(F)F)cc45)CC3)ccc21 (stereo unspecified),180,3500,19
56,27,240,120,44.1,649,34,3846,4.454,5666,102,–,Cc1c(CN2CCC(Nc3ncnc4sc(CC(F)(F)F)cc34)CC2)c(O)cc2[nH]c(C#N)cc12,220,12000,55
7.8,16,–,–,–,–,–,–,–,–,–,–,COc1cc2c(cc(C#N)n2CCO)c(C)c1CN1CCC(Nc2ncnc3sc(CC(F)(F)F)cc23)CC1,360,15000,69
32,16,–,–,–,–,–,–,–,–,–,–,COc1cc2c(cc(C#N)n2Cc2c[nH]nn2)c(C)c1CN1CCC(Nc2ncnc3sc(CC(F)(F)F)cc23)CC1,410,9000,22
6.8,31,186,60,38.1,1516,57,7509,6.516,6576,186,23.6,N#Cc1cc2cc(CN3CCC(Nc4ncnc5sc(CC(F)(F)F)cc45)CC3)ccc2[nH]1,550,3000,5.5
25,17,–,–,–,–,–,–,–,–,–,–,Cc1c(CN2CCC(Nc3ncnc4sc(CC(F)(F)F)cc34)CC2)c(O)cc2c1cc(C#N)n2Cc1c[nH]nn1,420,10000,24
25,18,–,–,–,–,–,–,–,–,–,–,Cc1c(CN2CCC(Nc3ncnc4sc(CC(F)(F)F)cc34)CC2)c(O)cc2c1cc(C#N)n2Cc1cn[nH]c1,270,13000,48
3.7,22,–,–,–,–,–,–,–,–,–,–,COc1cc2[nH]c(C#N)cc2cc1CN1CCC(Nc2ncnc3sc(CC(F)(F)F)cc23)CC1,340,16000,47
11,27,–,–,–,–,–,–,–,–,–,–,Cc1c(CN2CCC(Nc3ncnc4sc(CC(F)(F)F)cc34)CC2)c(O)cc2c1cc(C#N)n2CCO,400,10000,25
59,27,–,–,–,–,–,–,–,–,–,–,Cc1c(CN2CCC(Nc3ncnc4sc(CC(F)(F)F)cc34)CC2)ccc2c1cc(C#N)n2CC(N)=O,470,> 25000,>53
18,35,–,–,–,–,–,–,–,–,–,–,N#Cc1cc2cc(CN3CCC(Nc4ncnc5sc(CC(F)(F)F)cc45)CC3)ccc2n1CCO,1100,6200,5.6
11,27,–,–,–,–,–,–,–,–,–,–,N#Cc1cc2cc(CN3CCC(Nc4ncnc5sc(CC(F)(F)F)cc45)CC3)ccc2n1Cc1c[nH]nn1,330,10000,30
